We go through 2 compounds from ChEMBL document CHEMBL3758162, “Synthesis, biological characterization and molecular modeling insights of spirochromanes as potent HDAC inhibitors” (Eur J Med Chem, 2016).

Structures are written as SMILES.

Data set [1] is described as follows: Metabolic stability in human liver microsomes assessed as compound remaining at 1 uM preincubated for 10 mins measured after 30 mins by LC-MS/MS analysis. The settings on record: liver microsomes, read-out: Stability. The class given is ADME. The gist of the method:
(§1)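 Compound at 1 µM pre-incubated 10 min at 37 °C in potassium phosphate buffer pH 7.4 with 0.5 mg/mL mouse or human hepatic microsomes. Parent quantified by LC-MS/MS (ESI+, MRM, verapamil internal standard). % remaining = peak area at 30 min / area at 0 min × 100; n≥2, mean.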

Data set [2] concerns the target T1, CYP1A2 (Homo sapiens, UniProt P05177).
T1 sequence (P05177 whole entry): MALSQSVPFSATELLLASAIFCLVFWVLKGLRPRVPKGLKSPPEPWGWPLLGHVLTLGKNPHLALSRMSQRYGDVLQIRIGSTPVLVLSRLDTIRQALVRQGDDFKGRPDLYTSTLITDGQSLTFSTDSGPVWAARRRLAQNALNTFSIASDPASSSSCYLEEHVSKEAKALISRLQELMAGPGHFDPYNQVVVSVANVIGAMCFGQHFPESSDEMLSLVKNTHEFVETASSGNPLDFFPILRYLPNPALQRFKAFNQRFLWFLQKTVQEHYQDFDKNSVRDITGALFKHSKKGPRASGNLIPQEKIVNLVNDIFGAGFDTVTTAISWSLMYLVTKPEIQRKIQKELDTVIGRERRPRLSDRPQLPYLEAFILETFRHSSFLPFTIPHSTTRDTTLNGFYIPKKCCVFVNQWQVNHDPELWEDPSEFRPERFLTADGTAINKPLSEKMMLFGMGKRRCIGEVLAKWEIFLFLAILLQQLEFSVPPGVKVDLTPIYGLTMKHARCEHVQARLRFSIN
Briefly: Inhibition of human CYP1A2 using 3-cyano-7-ethoxycoumarin as substrate at 10 uM after 15 mins by fluorimetric analysis. The settings on record: probe 3-cyano-7-ethoxycoumarin. It is filed as ADME. The gist of the method: (§2)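 Test compounds at 10 µM in potassium phosphate buffer pH 7.4 with NADPH regenerating system (final 1.3 mM NADP⁺, 3.3 mM glucose 6-phosphate, 0.4 U/ml G6PDH); reaction started at 37 °C by adding Supersomes isoenzyme plus substrate. Enzyme and substrate amounts: CYP1A2 0.5 pmol, 5 µM CEC; CYP2C19 0.5 pmol, 25 µM CEC; CYP3A4 1 pmol, 50 µM BFC; CYP2D6 1.5 pmol, 1.5 µM AMMC. Stopped with acetonitrile/Tris base; fluorescence read; % inhibition versus enzyme without inhibitor; n≥2, mean.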

The target of data set [3] is Histone deacetylase 2 (Homo sapiens, UniProt Q92769). Briefly: Inhibition of recombinant human HDAC2 after 15 mins by fluorescence assay. The gist of the method: (§3)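 Recombinant human HDAC2, 3 or 6 (20, 6 and […] respectively) diluted in assay buffer with inhibitor and 25 µM fluorogenic acetyl-lysine substrate; 15 min at room temperature, then developer 10 min; fluorescence read. Concentration–inhibition data fitted by non-linear regression to give IC50; replicates n≥2, mean shown.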
Chain of Histone deacetylase 2 (Q92769 whole entry): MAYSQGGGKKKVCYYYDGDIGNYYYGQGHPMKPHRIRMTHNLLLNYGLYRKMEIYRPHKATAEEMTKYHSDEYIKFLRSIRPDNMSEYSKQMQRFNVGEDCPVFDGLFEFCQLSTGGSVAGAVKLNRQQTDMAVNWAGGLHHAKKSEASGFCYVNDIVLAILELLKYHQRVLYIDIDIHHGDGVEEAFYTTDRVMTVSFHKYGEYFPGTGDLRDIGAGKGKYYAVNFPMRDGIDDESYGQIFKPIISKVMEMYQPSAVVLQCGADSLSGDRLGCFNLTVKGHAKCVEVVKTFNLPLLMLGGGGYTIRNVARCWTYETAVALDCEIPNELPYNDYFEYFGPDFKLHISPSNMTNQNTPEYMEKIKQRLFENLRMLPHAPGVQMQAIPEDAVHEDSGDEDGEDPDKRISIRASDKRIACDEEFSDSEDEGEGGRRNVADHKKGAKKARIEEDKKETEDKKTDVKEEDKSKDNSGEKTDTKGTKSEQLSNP

The target of data set [4] is CYP3A4 (Homo sapiens, UniProt P08684). Briefly: Inhibition of human CYP3A4 using 7-benzyloxy-4-(trifluoromethyl)-coumarin as substrate at 10 uM after 30 mins by fluorimetric analysis. The class given is ADME. The settings on record: probe 7-benzyloxy-4-(trifluoromethyl)-coumarin. The gist of the method: as §2
Chain of CYP3A4 (P08684 whole entry): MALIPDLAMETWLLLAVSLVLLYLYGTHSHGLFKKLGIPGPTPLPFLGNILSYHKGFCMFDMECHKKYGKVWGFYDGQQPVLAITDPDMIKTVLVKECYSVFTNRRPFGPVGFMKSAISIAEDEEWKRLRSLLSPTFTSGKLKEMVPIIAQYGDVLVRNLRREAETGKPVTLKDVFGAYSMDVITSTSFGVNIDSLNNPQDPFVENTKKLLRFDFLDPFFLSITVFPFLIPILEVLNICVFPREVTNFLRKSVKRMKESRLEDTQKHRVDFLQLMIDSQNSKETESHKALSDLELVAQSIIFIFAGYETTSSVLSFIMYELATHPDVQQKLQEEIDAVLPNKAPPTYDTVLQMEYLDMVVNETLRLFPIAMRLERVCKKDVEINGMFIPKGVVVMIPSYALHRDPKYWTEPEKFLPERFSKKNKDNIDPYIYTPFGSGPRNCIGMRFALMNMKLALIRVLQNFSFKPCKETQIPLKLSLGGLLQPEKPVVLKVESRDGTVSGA
Data set [5] addresses Histone deacetylase 3 (Homo sapiens, UniProt O15379). Briefly: Inhibition of recombinant human HDAC3 after 15 mins by fluorescence assay. The gist of the method:
as §3

Data set [6] has as its target CYP2C19 (Homo sapiens, UniProt P33261). Briefly: Inhibition of human CYP2C19 using 3-cyano-7-ethoxycoumarin as substrate at 10 uM after 30 mins by fluorimetric analysis. It is filed as ADME. The settings on record: probe 3-cyano-7-ethoxycoumarin. The gist of the method:
as §2

In data set [7] the target is CYP2D6 (Homo sapiens, UniProt P10635). Briefly: Inhibition of human CYP2D6 using 3-[2-(N,N-diethyl-N-methylamino)ethyl]-7-methoxy-4-methylcoumarin as substrate at 10 uM after 30 mins by fluorimetric analysis. It is filed as ADME. The gist of the method: as §2
Chain of CYP2D6 (P10635 whole entry): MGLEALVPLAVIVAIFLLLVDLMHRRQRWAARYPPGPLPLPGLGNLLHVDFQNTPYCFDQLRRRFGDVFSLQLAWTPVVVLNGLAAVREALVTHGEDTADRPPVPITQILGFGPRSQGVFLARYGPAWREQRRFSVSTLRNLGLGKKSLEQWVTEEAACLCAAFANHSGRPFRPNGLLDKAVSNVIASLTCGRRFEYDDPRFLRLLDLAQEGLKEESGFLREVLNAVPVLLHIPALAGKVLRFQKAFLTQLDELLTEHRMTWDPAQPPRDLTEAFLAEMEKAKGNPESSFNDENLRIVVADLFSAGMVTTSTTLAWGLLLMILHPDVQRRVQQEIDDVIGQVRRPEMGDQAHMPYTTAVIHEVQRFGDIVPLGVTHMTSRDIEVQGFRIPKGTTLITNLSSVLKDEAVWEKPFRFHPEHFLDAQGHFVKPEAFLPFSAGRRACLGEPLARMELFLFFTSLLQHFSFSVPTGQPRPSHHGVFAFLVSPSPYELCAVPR
Data set [8] is described as follows: Metabolic stability in mouse liver microsomes assessed as compound remaining at 1 uM preincubated for 10 mins measured after 30 mins by LC-MS/MS analysis. It is filed as ADME. The settings on record: liver microsomes, read-out: Stability. The gist of the method: as §1
A general note: Liver microsomes are a subcellular fraction often used to study metabolism.

The target in data set [9] is T2, Protein deacetylase HDAC6 (Homo sapiens, UniProt Q9UBN7).
T2 sequence (Q9UBN7 whole entry): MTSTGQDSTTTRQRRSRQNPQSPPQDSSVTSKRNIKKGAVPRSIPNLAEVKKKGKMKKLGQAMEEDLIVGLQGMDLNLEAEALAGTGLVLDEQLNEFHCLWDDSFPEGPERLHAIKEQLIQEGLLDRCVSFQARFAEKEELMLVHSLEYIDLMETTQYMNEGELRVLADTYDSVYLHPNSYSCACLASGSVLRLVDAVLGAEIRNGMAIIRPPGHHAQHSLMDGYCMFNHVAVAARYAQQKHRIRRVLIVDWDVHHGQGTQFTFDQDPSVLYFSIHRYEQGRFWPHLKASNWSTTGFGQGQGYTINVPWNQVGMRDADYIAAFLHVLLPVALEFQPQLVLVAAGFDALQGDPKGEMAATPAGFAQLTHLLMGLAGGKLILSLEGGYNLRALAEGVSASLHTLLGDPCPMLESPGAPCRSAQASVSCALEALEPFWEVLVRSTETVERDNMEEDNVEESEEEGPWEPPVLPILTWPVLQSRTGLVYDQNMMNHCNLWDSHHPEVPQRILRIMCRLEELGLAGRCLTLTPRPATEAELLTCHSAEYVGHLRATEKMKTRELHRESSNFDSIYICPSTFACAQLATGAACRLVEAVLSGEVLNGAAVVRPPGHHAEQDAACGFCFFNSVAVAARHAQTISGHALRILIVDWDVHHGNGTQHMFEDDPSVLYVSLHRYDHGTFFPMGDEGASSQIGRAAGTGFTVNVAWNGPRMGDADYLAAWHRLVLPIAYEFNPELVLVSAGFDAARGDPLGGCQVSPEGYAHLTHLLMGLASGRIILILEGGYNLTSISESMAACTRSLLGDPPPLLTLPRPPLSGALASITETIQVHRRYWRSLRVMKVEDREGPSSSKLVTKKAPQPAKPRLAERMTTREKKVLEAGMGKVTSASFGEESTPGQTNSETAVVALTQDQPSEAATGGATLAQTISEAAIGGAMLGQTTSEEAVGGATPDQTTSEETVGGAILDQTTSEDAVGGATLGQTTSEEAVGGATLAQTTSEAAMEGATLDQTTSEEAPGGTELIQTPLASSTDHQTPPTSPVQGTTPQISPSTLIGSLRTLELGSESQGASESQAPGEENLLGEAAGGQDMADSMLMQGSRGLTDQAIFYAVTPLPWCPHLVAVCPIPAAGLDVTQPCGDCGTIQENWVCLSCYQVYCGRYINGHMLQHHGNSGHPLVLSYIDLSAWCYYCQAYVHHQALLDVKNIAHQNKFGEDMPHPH
Briefly: Inhibition of recombinant human HDAC6 after 15 mins by fluorescence assay. The gist of the method:
as §3

Chain of CYP2C19 (P33261 whole entry): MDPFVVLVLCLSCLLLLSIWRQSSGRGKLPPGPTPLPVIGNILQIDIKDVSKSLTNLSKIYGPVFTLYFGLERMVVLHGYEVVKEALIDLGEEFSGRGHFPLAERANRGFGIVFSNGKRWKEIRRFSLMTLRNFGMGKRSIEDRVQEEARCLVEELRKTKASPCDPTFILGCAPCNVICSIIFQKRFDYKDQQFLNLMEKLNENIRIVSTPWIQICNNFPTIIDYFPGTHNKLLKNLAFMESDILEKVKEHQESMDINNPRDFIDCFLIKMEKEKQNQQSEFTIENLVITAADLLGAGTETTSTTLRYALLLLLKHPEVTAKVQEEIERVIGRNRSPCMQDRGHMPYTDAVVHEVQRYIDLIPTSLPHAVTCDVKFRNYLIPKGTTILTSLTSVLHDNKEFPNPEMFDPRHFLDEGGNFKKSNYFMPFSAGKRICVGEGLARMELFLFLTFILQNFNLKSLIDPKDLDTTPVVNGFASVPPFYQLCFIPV
Chain of Histone deacetylase 3 (O15379 whole entry): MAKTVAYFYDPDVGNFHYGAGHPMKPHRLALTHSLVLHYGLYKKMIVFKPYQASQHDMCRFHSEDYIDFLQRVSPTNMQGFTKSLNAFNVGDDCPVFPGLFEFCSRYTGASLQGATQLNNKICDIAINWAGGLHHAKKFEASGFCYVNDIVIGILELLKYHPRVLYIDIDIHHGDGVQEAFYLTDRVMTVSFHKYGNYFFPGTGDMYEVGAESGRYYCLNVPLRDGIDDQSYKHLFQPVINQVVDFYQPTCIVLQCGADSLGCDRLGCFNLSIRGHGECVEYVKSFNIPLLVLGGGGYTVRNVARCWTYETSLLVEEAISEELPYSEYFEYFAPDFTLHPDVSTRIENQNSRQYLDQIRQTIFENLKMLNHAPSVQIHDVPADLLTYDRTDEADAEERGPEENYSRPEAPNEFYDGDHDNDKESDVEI

One may read the inhibition as how much of the control response was suppressed. Read a high inhibition as a response far below the control. Usually IC50 stands for the concentration that inhibits the measured activity by half. For `O=C(/C=C/c1ccc2c(c1)C(=O)CC1(CCN(Cc3ccc(F)cc3)CC1)O2)NO`, the remaining at 0.5 h, 1 µM in data set [1] came to 63%; in [8] it was 47%. The same compound showed an inhibition at 0.25 h, 10 µM in data set [2] of 5%. Moreover, the IC50 in data set [3] stood at 0.32 µM; in data set [5], 0.092 µM. The results for the inhibition at 0.5 h, 10 µM in [4], in data set [6] and in data set [7] were 34%, 61% and 43%, respectively.
Turning to `O=C(/C=C/c1ccc2c(c1)C(=O)CC1(CCN(CCc3ccccc3)CC1)O2)NO`, the remaining at 0.5 h, 1 µM in data set [1] is 66%; in data set [8], 57%. Further, the inhibition at 0.25 h, 10 µM in [2] came out at 13%. Further, the results for the IC50 in data set [3] and in data set [9] were 0.199 µM and 0.138 µM, respectively. Moreover, the inhibition at 0.5 h, 10 µM is 40% in data set [4], 42% in data set [6] and 41% in [7].
